Assay results published in paper PMC5508980 (Molecular nutrition & food research, 2017).
Structures can show the parent of a compound that is named as a salt.

Legend:
Assay type in all cases: biochemical
[1] = target: recombinant HDAC3 (Homo sapiens, UniProt O15379); experiment: Recombinant HDAC activity assay; conditions: for remaining activity at 50 µM: 2 h, read-out: % HDAC activity, Class I HDACs, 3
[2] = target: recombinant HDAC5 (Homo sapiens, UniProt Q9UQL6); experiment: Recombinant HDAC activity assay; conditions: for remaining activity at 50 µM: 2 h, read-out: % HDAC activity, Class IIa HDACs, 5
[3] = target: T1, recombinant HDAC7 (Homo sapiens, UniProt Q8WUI4); experiment: Recombinant HDAC activity assay; conditions: for % HDAC activity, Class IIa HDACs, 7: recombinant protein incubated with 50 µM compound, 2 hrs
T1 sequence (Q8WUI4 1-952): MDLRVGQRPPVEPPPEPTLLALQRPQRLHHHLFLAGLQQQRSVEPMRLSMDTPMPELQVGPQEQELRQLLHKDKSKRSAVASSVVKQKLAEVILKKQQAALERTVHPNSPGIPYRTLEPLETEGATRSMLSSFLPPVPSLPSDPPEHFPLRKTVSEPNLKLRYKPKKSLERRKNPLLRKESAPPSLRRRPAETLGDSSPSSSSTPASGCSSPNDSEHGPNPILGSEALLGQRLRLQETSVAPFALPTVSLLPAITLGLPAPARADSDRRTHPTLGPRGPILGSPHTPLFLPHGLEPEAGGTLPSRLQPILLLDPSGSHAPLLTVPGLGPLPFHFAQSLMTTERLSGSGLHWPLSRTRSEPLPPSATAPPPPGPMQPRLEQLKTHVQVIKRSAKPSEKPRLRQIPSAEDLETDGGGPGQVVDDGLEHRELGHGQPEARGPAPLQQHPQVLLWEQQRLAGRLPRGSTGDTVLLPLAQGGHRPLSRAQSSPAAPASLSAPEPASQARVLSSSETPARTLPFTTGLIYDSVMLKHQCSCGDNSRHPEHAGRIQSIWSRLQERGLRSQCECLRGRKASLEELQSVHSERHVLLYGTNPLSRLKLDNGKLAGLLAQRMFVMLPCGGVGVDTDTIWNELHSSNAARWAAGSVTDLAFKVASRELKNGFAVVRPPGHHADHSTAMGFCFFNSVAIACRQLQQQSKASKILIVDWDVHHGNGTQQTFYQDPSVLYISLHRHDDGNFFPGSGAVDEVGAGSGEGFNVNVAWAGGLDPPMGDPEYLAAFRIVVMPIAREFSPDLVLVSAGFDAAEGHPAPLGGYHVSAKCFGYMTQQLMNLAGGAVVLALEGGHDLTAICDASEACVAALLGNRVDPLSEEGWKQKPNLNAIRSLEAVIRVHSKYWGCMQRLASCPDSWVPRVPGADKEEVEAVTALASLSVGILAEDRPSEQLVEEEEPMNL

[4] = target: recombinant HDAC9 (Homo sapiens, UniProt Q9UKV0); experiment: Recombinant HDAC activity assay; conditions: for remaining activity at 50 µM: 2 h, read-out: % HDAC activity, Class IIa HDACs, 9
[5] = target: recombinant HDAC1 (Homo sapiens, UniProt Q13547); experiment: Recombinant HDAC activity assay; conditions: for remaining activity at 50 µM: 2 h, read-out: % HDAC activity, Class I HDACs, 1
[6] = target: recombinant HDAC2 (Homo sapiens, UniProt Q92769); experiment: Recombinant HDAC activity assay; conditions: for remaining activity at 50 µM: 2 h, read-out: % HDAC activity, Class I HDACs, 2
[7] = target: T2, recombinant HDAC8 (Homo sapiens, UniProt Q9BY41); experiment: Recombinant HDAC activity assay; conditions: for remaining activity at 50 µM: 2 h, read-out: % HDAC activity, Class I HDACs, 8; for % HDAC activity, Class I HDACs, 8: recombinant protein incubated with 50 µM compound, 2 hrs
T2 sequence (Q9BY41 1-377): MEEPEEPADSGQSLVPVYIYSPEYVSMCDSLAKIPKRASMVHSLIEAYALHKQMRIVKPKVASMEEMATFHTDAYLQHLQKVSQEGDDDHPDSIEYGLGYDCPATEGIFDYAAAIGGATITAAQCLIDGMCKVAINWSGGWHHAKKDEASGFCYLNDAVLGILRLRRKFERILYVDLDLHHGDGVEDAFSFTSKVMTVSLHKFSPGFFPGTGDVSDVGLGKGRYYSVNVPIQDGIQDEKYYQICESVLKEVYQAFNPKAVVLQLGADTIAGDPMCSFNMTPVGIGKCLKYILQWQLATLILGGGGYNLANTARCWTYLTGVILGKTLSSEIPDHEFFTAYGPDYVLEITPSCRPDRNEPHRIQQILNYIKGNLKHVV

[8] = target: T3, recombinant HDAC6 (Homo sapiens, UniProt Q9UBN7); experiment: Recombinant HDAC activity assay; conditions: 2 h, read-out: % HDAC activity, Class IIb HDACs, 6
T3 sequence (Q9UBN7 1-1215): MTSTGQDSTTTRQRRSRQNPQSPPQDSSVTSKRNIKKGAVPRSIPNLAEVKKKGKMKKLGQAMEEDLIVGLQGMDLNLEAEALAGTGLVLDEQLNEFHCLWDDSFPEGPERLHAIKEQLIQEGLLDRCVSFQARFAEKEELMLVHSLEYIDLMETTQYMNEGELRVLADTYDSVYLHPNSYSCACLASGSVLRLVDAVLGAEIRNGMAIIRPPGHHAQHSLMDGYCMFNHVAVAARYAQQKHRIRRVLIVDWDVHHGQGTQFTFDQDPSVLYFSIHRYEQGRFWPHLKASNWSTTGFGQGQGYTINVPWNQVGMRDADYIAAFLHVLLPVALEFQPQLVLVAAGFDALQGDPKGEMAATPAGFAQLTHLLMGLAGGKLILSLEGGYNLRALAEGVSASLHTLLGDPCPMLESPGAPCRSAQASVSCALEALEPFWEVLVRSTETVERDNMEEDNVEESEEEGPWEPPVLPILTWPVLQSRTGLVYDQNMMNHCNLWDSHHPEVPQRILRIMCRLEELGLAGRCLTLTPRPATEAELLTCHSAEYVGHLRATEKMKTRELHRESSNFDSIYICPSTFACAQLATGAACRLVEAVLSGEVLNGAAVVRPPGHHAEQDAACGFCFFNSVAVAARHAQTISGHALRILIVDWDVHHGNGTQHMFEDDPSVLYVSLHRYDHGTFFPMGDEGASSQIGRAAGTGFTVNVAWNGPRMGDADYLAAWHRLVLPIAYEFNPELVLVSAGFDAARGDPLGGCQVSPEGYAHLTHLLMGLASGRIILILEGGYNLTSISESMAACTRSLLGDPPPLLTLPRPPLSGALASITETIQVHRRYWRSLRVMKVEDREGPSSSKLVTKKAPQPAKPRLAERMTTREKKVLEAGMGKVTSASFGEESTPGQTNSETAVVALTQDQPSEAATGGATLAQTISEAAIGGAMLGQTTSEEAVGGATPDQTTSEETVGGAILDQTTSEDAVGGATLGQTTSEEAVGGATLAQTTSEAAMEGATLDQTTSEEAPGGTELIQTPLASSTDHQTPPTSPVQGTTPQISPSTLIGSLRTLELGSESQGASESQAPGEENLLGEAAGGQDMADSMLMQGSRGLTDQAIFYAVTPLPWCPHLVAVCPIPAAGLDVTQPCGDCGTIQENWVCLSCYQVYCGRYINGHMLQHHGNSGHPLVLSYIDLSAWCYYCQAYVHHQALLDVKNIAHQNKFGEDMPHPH

[9] = target: T4, recombinant HDAC10 (Homo sapiens, UniProt Q969S8); experiment: Recombinant HDAC activity assay; conditions: for remaining activity at 50 µM: 2 h, read-out: % HDAC activity, Class IIb HDACs, 10
T4 sequence (Q969S8 1-669): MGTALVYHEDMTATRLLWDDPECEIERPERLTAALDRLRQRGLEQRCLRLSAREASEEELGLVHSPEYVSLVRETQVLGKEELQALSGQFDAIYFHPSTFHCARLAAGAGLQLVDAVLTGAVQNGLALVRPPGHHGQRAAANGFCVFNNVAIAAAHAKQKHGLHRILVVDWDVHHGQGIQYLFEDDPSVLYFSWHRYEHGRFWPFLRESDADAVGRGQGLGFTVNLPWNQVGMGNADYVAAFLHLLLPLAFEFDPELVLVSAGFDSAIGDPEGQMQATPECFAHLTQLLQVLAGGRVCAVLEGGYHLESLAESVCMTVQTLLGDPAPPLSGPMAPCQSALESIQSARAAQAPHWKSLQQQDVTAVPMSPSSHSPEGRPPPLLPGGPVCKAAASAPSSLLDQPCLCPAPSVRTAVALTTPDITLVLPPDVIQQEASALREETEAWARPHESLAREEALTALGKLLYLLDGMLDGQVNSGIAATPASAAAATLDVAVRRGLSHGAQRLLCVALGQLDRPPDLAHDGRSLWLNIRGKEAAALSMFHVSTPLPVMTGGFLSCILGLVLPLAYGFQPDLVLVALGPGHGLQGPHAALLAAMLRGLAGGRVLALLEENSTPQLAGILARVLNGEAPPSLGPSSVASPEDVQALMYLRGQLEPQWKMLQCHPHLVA

[10] = target: recombinant HDAC4 (Homo sapiens, UniProt P56524); experiment: Recombinant HDAC activity assay; conditions: recombinant protein incubated with 50 µM compound, 2 hrs
[11] = system: HDAC activity in bovine cardiac tissue; experiment: Natural product library screen with class-selective HDAC substrates; conditions: 2 hours treatment
Summary of the method: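 The screen covered 131 natural compounds against bovine cardiac tissue lysate at 30 µg protein/well in PBS (pH 7.4 lysis buffer with Triton X-100 and NaCl). Test compound for 2 h, then separate class I, IIa or IIb fluorogenic acyl-lysine-AMC substrates for 2 h at 37 °C. Developer (Triton X-100, 3 µM TSA, 0.75 mg/ml trypsin) for 20 min; fluorescence read at 360/460 nm.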

[12] = recombinant protein incubated with 50 µM compound, 2 hrs

Chain of recombinant HDAC5 (Q9UQL6 whole entry): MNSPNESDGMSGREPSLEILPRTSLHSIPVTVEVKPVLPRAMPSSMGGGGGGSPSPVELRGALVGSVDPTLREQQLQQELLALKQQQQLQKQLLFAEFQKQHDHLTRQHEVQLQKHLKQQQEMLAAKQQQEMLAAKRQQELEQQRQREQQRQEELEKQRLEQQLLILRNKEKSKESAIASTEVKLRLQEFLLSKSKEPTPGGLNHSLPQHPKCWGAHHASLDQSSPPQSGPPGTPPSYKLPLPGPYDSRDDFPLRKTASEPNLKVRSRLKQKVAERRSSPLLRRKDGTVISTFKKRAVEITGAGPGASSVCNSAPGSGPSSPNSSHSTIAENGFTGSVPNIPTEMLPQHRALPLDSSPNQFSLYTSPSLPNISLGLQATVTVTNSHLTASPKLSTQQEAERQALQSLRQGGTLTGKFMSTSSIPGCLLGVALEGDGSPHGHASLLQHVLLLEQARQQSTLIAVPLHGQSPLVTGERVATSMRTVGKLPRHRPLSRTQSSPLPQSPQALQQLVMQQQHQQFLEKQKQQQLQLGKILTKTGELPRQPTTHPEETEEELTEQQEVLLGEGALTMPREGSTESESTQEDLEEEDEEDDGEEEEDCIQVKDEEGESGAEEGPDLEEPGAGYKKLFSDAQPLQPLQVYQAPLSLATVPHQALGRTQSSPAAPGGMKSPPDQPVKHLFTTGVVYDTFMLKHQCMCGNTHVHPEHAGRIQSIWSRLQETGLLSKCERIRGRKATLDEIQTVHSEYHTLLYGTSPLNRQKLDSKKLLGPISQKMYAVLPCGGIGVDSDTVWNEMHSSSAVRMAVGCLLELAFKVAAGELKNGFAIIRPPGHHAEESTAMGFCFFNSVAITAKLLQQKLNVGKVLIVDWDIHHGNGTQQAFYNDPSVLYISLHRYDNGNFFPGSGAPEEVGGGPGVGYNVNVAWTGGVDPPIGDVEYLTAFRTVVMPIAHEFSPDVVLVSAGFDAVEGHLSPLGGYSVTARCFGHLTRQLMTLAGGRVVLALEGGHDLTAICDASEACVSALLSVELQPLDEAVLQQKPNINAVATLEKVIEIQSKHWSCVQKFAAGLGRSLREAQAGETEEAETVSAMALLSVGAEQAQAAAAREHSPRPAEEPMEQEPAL
Chain of recombinant HDAC3 (O15379 whole entry): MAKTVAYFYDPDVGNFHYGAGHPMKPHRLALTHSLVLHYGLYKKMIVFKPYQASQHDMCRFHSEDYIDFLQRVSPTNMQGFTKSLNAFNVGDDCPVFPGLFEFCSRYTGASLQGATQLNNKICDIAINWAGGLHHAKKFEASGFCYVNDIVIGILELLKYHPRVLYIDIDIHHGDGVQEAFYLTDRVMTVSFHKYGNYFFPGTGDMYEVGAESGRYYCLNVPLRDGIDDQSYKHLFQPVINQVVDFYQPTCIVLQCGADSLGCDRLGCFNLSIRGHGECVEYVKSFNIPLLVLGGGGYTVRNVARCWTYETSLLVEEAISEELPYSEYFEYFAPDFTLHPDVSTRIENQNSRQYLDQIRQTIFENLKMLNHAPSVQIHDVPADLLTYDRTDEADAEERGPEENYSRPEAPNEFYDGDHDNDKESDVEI
Chain of recombinant HDAC3 (Q9Y618 395-489 partner limits assumed): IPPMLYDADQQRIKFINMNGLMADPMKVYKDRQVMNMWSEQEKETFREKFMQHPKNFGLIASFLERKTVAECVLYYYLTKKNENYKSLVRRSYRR
Chain of recombinant HDAC1 (Q13547 whole entry): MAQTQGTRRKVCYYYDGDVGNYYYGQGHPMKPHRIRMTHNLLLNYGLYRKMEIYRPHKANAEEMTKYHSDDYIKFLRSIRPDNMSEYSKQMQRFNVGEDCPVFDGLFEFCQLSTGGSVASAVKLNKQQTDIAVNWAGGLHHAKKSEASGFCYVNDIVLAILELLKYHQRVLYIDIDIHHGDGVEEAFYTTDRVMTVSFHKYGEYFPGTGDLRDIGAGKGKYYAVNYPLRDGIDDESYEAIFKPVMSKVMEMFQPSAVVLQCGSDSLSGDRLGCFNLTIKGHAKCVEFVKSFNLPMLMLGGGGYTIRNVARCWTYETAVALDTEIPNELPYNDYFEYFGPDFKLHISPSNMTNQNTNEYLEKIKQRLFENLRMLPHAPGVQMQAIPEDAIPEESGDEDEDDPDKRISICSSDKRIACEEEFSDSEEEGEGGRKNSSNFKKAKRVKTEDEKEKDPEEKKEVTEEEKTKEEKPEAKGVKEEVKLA
Chain of recombinant HDAC2 (Q92769 whole entry): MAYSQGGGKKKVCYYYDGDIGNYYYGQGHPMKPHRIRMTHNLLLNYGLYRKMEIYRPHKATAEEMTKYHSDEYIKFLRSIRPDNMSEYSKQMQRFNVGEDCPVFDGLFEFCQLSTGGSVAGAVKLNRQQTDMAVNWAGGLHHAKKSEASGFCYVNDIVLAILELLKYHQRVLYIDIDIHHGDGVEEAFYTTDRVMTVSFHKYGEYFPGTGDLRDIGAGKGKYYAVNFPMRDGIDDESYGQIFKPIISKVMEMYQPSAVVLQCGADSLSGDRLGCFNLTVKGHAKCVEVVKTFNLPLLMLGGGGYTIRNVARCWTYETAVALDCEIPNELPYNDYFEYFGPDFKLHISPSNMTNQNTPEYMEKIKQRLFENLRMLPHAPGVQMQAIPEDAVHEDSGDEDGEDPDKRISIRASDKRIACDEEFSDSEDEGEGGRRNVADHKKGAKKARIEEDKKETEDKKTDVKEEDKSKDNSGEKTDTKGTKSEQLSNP
Chain of recombinant HDAC9 (Q9UKV0 whole entry): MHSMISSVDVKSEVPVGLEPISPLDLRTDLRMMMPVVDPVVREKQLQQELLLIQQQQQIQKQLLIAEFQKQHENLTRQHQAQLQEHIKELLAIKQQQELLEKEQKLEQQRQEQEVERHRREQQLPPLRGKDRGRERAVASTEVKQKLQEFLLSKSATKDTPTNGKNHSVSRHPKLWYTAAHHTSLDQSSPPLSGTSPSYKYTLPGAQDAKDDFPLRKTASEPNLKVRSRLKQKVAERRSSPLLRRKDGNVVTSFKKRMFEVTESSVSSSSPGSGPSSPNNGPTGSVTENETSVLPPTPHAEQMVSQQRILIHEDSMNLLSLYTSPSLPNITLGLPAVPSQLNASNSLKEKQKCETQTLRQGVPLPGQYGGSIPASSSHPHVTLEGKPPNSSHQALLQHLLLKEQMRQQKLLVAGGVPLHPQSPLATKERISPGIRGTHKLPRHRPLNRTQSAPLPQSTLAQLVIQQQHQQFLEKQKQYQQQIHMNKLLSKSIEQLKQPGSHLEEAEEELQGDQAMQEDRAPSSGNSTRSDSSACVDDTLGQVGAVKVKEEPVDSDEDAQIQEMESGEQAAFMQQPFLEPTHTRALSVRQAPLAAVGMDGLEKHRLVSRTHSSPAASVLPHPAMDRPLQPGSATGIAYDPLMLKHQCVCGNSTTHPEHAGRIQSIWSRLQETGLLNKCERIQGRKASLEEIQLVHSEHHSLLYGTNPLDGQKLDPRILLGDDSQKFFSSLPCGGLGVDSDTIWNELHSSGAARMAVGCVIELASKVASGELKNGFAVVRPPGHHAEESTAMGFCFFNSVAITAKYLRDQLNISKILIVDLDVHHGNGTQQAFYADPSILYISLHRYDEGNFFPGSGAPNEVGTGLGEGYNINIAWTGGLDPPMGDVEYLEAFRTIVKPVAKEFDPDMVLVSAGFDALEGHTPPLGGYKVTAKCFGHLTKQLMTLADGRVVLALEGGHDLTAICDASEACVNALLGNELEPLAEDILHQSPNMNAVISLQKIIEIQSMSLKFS
Chain of recombinant HDAC4 (P56524 whole entry): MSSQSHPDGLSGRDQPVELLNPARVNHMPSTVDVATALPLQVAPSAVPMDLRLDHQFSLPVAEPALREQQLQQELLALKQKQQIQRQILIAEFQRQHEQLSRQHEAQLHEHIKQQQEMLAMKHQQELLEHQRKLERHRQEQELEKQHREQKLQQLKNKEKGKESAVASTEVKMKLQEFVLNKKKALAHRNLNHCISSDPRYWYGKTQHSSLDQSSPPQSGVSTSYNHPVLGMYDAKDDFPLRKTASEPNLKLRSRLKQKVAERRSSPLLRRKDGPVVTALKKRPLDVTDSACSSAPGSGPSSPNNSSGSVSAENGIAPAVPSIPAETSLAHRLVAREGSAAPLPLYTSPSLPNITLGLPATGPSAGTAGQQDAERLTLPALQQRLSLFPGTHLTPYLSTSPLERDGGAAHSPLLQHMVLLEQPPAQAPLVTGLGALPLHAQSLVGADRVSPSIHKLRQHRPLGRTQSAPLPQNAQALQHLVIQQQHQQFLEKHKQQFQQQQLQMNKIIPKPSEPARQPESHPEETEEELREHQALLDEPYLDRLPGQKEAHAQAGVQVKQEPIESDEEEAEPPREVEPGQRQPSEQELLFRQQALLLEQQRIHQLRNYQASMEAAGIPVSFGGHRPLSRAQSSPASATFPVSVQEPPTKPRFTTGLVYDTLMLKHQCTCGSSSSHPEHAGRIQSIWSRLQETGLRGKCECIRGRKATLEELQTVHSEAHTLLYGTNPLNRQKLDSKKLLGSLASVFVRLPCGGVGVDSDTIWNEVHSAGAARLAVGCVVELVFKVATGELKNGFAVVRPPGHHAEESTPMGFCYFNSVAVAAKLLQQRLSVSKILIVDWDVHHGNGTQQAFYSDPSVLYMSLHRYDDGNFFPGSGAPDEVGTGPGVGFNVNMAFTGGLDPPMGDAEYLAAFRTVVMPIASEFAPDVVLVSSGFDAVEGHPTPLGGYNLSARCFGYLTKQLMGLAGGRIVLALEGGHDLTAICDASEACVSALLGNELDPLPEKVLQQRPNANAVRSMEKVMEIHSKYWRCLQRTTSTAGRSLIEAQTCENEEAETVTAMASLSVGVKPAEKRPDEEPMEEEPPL

O=c1cc(-c2ccccc2)oc2cc(O)c(O)c(O)c12 [Baicalein]
remaining activity at 50 µM [1]: 59.2%
remaining activity at 50 µM [2]: 76.6%
% HDAC activity, Class IIa HDACs, 7 [3]: -
remaining activity at 50 µM [4]: 66.1%

O=C(O)[C@H]1O[C@@H](Oc2cc3oc(-c4ccccc4)cc(=O)c3c(O)c2O)[C@H](O)[C@@H](O)[C@@H]1O [Baicalin]
remaining activity at 50 µM [5]: 89%
remaining activity at 50 µM [6]: 72.9%
remaining activity at 50 µM [1]: 81.7%
remaining activity at 50 µM [7]: 78.3%
remaining activity at 50 µM [2]: 81.8%
% HDAC activity, Class IIa HDACs, 7 [3]: -
remaining activity at 50 µM [4]: 91.5%
remaining activity at 50 µM [8]: 86.2%
remaining activity at 50 µM [9]: 84.7%

COc1ccc2cc3[n+](cc2c1OC)CCc1cc2c(cc1-3)OCO2 [Berberine HCl, berberine hydrochloride]
remaining activity at 50 µM [5]: 50.5%
remaining activity at 50 µM [6]: 70.3%
remaining activity at 50 µM [1]: 48.3%
remaining activity at 50 µM [7]: 46.8%
remaining activity at 50 µM [8]: 60.9%
remaining activity at 50 µM [9]: 45%

O=C(O)/C=C/c1ccc(O)c(O)c1 [Caffeic acid]
% HDAC activity, Class IIa HDACs, 7 [3]: -

O=C1c2c(O)cc(O)cc2O[C@H](c2cc(O)c(O)c(O)c2)[C@H]1O [Dihydromyricetin]
remaining activity at 50 µM [5]: 90%
remaining activity at 50 µM [6]: 73.9%
remaining activity at 50 µM [1]: 82.5%
remaining activity at 50 µM [7]: 81.9%
remaining activity at 50 µM [2]: 73.4%
remaining activity at 50 µM ([3]; 2 h, read-out: % HDAC activity, Class IIa HDACs, 7): 94%
remaining activity at 50 µM [4]: 92.5%
remaining activity at 50 µM [9]: 86.3%

O=C(O[C@@H]1Cc2c(O)cc(O)cc2O[C@@H]1c1cc(O)c(O)c(O)c1)c1cc(O)c(O)c(O)c1 [EGCG, epigallocatechin gallate]
% HDAC activity, Class I HDACs, 8 [7]: 89.1%
% HDAC activity, Class IIa HDACs, 4 [10]: 82.5%
% HDAC activity, Class IIa HDACs, 7 [3]: -
% HDAC activity, Class IIb HDACs, 10 [9, 12]: 91.2%

O=C1Nc2ccccc2/C1=C1/Nc2ccccc2C1=O [Indirubin]
remaining activity at 50 µM [5]: 61.5%
remaining activity at 50 µM [6]: 58.7%
remaining activity at 50 µM [1]: 56.6%
remaining activity at 50 µM [7]: 58.4%
% HDAC activity, Class IIa HDACs, 7 [3]: -
remaining activity at 50 µM [8]: 65.7%
remaining activity at 50 µM [9]: 67%

O=c1c(O)c(-c2ccc(O)cc2)oc2cc(O)cc(O)c12 [Kaempferol]
remaining activity at 50 µM [5]: 72.8%
remaining activity at 50 µM [6]: 71.7%
remaining activity at 50 µM [1]: 66.9%
remaining activity at 50 µM [7]: 68.7%
remaining activity at 50 µM [2]: 73.5%
% HDAC activity, Class IIa HDACs, 7 [3]: -
remaining activity at 50 µM [4]: 70.6%
remaining activity at 50 µM [9]: 71.6%

O=c1cc(-c2ccc(O)c(O)c2)oc2cc(O)cc(O)c12 [Luteolin]
remaining activity at 50 µM [5]: 60.7%
remaining activity at 50 µM [6]: 49.5%
remaining activity at 50 µM [1]: 51.4%
remaining activity at 50 µM [7]: 52.8%
remaining activity at 50 µM [2]: 59.5%
% HDAC activity, Class IIa HDACs, 7 [3]: -
remaining activity at 50 µM [4]: 52.3%
remaining activity at 50 µM [9]: 55.9%
catalytic HDAC activity across class I, IIa and IIb substrates, effect in words [11]: dose-dependent pan-HDAC inhibition

O.O=c1c(O)c(-c2ccc(O)cc2O)oc2cc(O)cc(O)c12 [Morin hydrate]
% HDAC activity, Class I HDACs, 1 [5, 12]: 62.3%
% HDAC activity, Class I HDACs, 2 [6, 12]: 43.3%
% HDAC activity, Class I HDACs, 3 [1, 12]: 56.0%
% HDAC activity, Class I HDACs, 8 [7]: 49.3%
% HDAC activity, Class IIa HDACs, 5 [2, 12]: 56.7%
% HDAC activity, Class IIa HDACs, 7 [3]: -
% HDAC activity, Class IIa HDACs, 9 [4, 12]: 56.1%

O=c1c(O)c(-c2cc(O)c(O)c(O)c2)oc2cc(O)cc(O)c12 [Myricetin]
remaining activity at 50 µM [5]: 68%
remaining activity at 50 µM [1]: 59.9%
remaining activity at 50 µM [7]: 60.2%
remaining activity at 50 µM [2]: 65.1%
% HDAC activity, Class IIa HDACs, 7 [3]: -
remaining activity at 50 µM [4]: 77%
remaining activity at 50 µM [9]: 63.4%
catalytic HDAC activity across class I, IIa and IIb substrates, effect in words [11]: pan-HDAC inhibition
